From PubChem
Apaf-1 act = activators of human Apaf-1 apoptosome, primary screen, biochemical, DEVD-Rh110 fluorescence, uHTS; Apoptotic protease-activating factor 1 (Homo sapiens), O14727; activity change, negative = activation, % at 20 µM; actives 0.31% (n = 330,000); AID 489031, 2010; Apaf-1 apoptosome caspase-3 activation; stronger effect = lower value;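 active means activity change at or below -40% at 20 µM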
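Material: reconstituted apoptosome of Apaf-1, cytochrome c, caspase-9, procaspase-3; times: 30 min preincubation, 50 min reaction, room temperature; measured by: fluorescence, 540 nm emission, 480 nm excitation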
Rh110 interf act = Rh110 fluorescence interference by putative Apaf-1 activators, confirmation, artefact control for Apaf-1 activator project, biochemical, 20 µM | shares compounds with Apaf-1 act | quenched caspase reaction, Ex480/Em540 | fluorescence interference (activity change), % at 20 µM, hits read low | 980 tested, under 10 active | AID 504616, 2011;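 active means mean activity change at or below -40% when tested at 20 µM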
Apaf-1 act conf2 = Apaf-1 activators, single-dose retest, confirmation, biochemical, fluorescence, DEVD-Rh110, 20 µM | actives 5% (n = 980) | reconstituted apoptosome caspase-3 activity; stronger effect = lower value | activity change, negative = activation, % at 20 µM | shares compounds with Apaf-1 act;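 active means mean activity change at or below -40%, meaning activation of 40% or more, at 20 µM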
The depositor's hits bear a star; · = not tested or not shown. These entries were drawn from the full list.

SMILES	Apaf-1 act	Rh110 interf act	Apaf-1 act conf2
COCCNC(=O)c1c(N)n(CCC2=CCCCC2)c2nc3ccccc3nc12	63.3	·	·
CC(C)c1ccc(/C=N/Nc2cc(N3CCOCC3)nc(N3CCOCC3)n2)cc1	62.1	·	·
Cc1cccc(/C=N/NC(=O)C(C)Nc2cccc3ccccc23)n1 (stereo not given)	90.9	·	·
Cn1c(=O)n(C)c2cc(/C=N/NC(=O)c3cc4cc(Br)ccc4o3)ccc21	43.0	·	·
COc1ccc(-c2sc3ccccc3c2-c2ccc(OCCN3CCCCC3)cc2)cc1	54.9	·	·
COc1ccc(C)cc1NC(=O)COC(=O)C1COc2ccccc2O1 (stereo not given)	-52.9*	-1.2	10.4
NC1=NC[C@@H](Cc2ccc(O)cc2)N1CCCCC1CCCCC1	50.9	·	·
O=c1[nH]c(C(F)(F)F)nc2ccccc12	-111.9*	0.1	12.5
O=c1[nH]c(CN2CCc3ccccc3C2)nc2ccccc12	64.7	·	·
CC(=O)N(C)C1=C(O)c2ccccc2C(=O)C1=O	40.4	·	·
Oc1ccc(/C=N/Nc2cc(N3CCCC3)nc(N3CCCC3)n2)cc1	97.4	·	·
COc1ccc(CCn2c(N)c(C#N)c3nc4ccccc4nc32)cc1OC	60.5	·	·
O=C(c1ccc(-c2cccc(C(F)(F)F)c2)o1)N1CCCC(C(F)(F)F)C1 (stereo not given)	42.8	·	·
O=C(NC1(O)C(=O)c2ccccc2C1=O)c1ccc(C(F)(F)F)cc1	96.3	·	·
COc1ccc(Nc2ccc(OC)cc2)cc1	79.9	·	·
CC(=O)Nc1ccc(S(=O)(=O)NCc2ccc3c(c2)cc(C)n3C)cc1	51.2	·	·
CN(C(=O)COC(=O)c1cc(S(=O)(=O)N2CCOCC2)c(Cl)cc1Cl)C1CCS(=O)(=O)C1 (stereo not given)	-155.9*	-3.3	7.0
Cc1ccc(S(=O)(=O)N(C)c2ccccc2C(=O)NC2CCCC2)cc1	-58.6*	4.0	14.2
CCOc1cc2c(C#N)c(N3CCCCC3)nc(N)c2c(N)n1	96.8	·	·
CCOC(=O)C1CCN(C(=O)c2ccccc2NS(=O)(=O)c2ccccc2)CC1	-496.4*	16.2	18.6
Cc1ccc(-n2nnnc2SCC(=O)N2CCNC2=O)cc1C	-448.3*	8.7	8.8
CS(=O)(=O)N(CC(=O)N1CCN(c2ccccc2)CC1)c1ccccc1Cl	-163.9*	3.7	10.8
CCN1CCN(Cc2ccc(NC(=O)c3ccc(C)c(NC(=O)c4csc(-c5ccncc5)n4)c3)cc2C(F)(F)F)CC1	58.5	·	·
CC(=O)OCC1=C(C(=O)O)N2C(=O)C(NC(=O)C(C)Cn3nc(C)c(Cl)c3C)C2SC1 (stereo not given)	-90.2*	5.3	-18.9
COc1ccc(S(=O)(=O)NCc2ccc3c(c2)cc(C)n3C)cc1	50.7	·	·
SMILES	Apaf-1 act	Rh110 interf act	Apaf-1 act conf2
CC(=O)Nc1ccc(N2CC(C)(C)C2=O)cc1	-58.1*	5.8	11.5
COc1cc(NCCCCCCCN)c2ncccc2c1	94.7	·	·
O=C(NC1CCCC1)c1ccc2nc(-c3ccco3)c(-c3ccco3)nc2c1	44.5	·	·
Cc1ccc(S(=O)(=O)N2CCN(C(=O)COC(=O)c3ccc([N+](=O)[O-])o3)CC2)c(C)c1	59.3	·	·
CN1/C(=N\O)c2cccc3cccc1c23	86.2	·	·
COc1cc2c(cc1OC)C1=C(C#N)CCC(=O)N1CC2	50.0	·	·
COc1cc(OC)c2c(-c3ccccc3)cc(=O)oc2c1C(CCN1CCOCC1)c1ccc(N(C)C)cc1 (stereo not given)	51.5	·	·
CC(C)CCOc1ccc(C(CC(N)=O)C(=O)O)cc1 (stereo not given)	-41.3*	12.9	14.8
C=C[C@H]1CN2CC[C@H]1C[C@@H]2[C@@H](O)c1ccnc2ccc(OC)cc12	-3.0	·	·
COc1cccc2c1C(=O)c1ccc3ccccc3c1C2=O	72.2	·	·
Cc1ccc(-c2cc(C(=O)NCCCN3CCOCC3)c3ccc(Cl)c(C)c3n2)cc1	55.5	·	·
Nc1cc2nsnc2cc1Br	98.2	·	·
Cn1c(=O)[nH]c(=O)c2c1nc(Br)n2CC(O)COc1ccccc1 (stereo not given)	-50.1*	-3.0	13.4
Cc1cc(C)nc(N/N=C/c2ccc(N3CCOCC3)cc2)n1	-67.8*	9.3	13.5
CC12CCC(=O)N1C(C(=O)Nc1ccccc1N1CCCCC1)CS2 (stereo not given)	48.1	·	·
NC(=S)NNc1cccc2cccnc12	76.3	·	·
CN(CC(=O)Nc1ccc(Cl)cc1)C(=O)c1sccc1-c1ccccc1	45.9	·	·
COc1cccc(OC)c1-c1nn2c(-c3cc(-c4ccccc4)n[nH]3)nnc2s1	53.1	·	·
CC(=O)c1cc(F)c(N2CCN(CCC#N)CC2)cc1C	-455.8*	8.6	12.8
C=CCn1c(N)c(C(=O)Nc2ccccc2)c2nc3ccccc3nc21	67.4	·	·
CCOC(=O)N1CCN(C2=C(NS(=O)(=O)c3ccc(C)cc3)C(=O)c3ccccc3C2=O)CC1	86.2	·	·
CCCCN=Cc1c(C)[nH]n(-c2ccccc2)c1=S	-80.0*	0.8	11.7
COc1cc(/C=C2/C(=O)N(c3cccc(Br)c3)N=C2C)cc(OC)c1O	82.2	·	·
COc1cc(OC)c(C2CC(=O)N3CN(c4ccccc4C)CSC3=C2C#N)cc1OC (stereo not given)	66.2	·	·
Nn1c(SCCOc2ccc(Cl)cc2)nnc1-c1cccnc1	-43.6*	12.7	15.6
SMILES	Apaf-1 act	Rh110 interf act	Apaf-1 act conf2
O=C(Nc1ccccc1)N1CCC(C(=O)N2CCN(S(=O)(=O)c3cccc(F)c3)CC2)CC1	-50.5*	9.4	9.0
COC(=O)C1=C(C)N(Cc2ccccc2)C(=NCCc2cccnc2)N[C@H]1c1ccc(Br)cc1	51.3	·	·
C#CCOCCOCCOCCNc1nc(N2CCN(C(=O)CCCCCCCCCCNC(=O)Cn3cc(C[C@@H](C)O)nn3)CC2)nc(N2CCN(C(=O)CCCCCCCCCCNC(=O)[C@H](CCCCN)n3cc(C[C@@H](C)CC)nn3)CC2)n1	70.5	·	·
COc1ccc2nc3ccccc3nc2c1N	92.3	·	·
O=C(N/N=C/c1ccccn1)c1cccc(S(=O)(=O)N2CCCC2)c1	-587.4*	1.5	7.8
CCc1ccc2nc(NC(=O)CSCc3c(C)noc3C)sc2c1	45.6	·	·
COc1ccc(C(CNC(=O)c2cccc(NS(=O)(=O)c3ccc(C)c(F)c3)c2)N(C)C)cc1 (stereo not given)	52.3	·	·
Nc1ccc(O)c2ccccc12	67.7	·	·
Cc1ccc(C(=O)NC2(O)C(=O)c3ccccc3C2=O)cc1C	96.8	·	·
CCCCCc1cc(=O)oc2c(C(CCN3CCCC3)c3ccc(N(C)C)cc3)c(OC)cc(OC)c12 (stereo not given)	45.2	·	·
Cc1nc2ccc3nc(NC(=O)c4ccc(S(=O)(=O)N5CCOCC5)cc4)sc3c2s1	-80.1*	-6.9	-21.4
